An excerpt weighted towards active compounds, which were near 3.1% of everything screened.
UHRF1 MBD2 ctr – blocks human UHRF1 binding to methylated DNA; Q96T88; UHRF1 binding to methylated oligo, TR-FRET; inhibition, % at 4.4 µM; 370,000 tested, 0.75% active; AID 687016; in the data active means inhibition above about 21%;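 further: UHRF1 SRA domain binding a hemimethylated CpG hairpin DNA probe; 0% = median of test compound wells and 100% = reference inhibitor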
rCAG binder – r(CAG) repeat RNA binding. TO-PRO-1 dye displacement fluorescence. 370,000 tested, 1.3% active. inhibition, % at 3 µM;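 active means inhibition above the plate cutoff, the mean of all test compounds on that plate plus 3 SD, cut at about 35% in these data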;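 further: 0% = DMSO alone and 100% = 100 µM mitoxantrone as full dye displacement; higher means more dye released from RNA so lower well fluorescence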
MBD2 inh – inhibitors of human MBD2 binding to methylated oligonucleotide. Q9UBB5. TR-FRET. inhibition, % at 4.4 µM. 370,000 tested, 0.31% active; in the data active means inhibition above about 13%
ATG4B inhibitor – ATG4B (human) cysteine protease inhibition; Q9Y4P1; ATG4B cleavage of LC3-PLA2, NBD-HPC fluorescence, 1 h; inhibition, % at 8.33 µM; 340,000 tested, 0.51% active; in the data active means inhibition above about 40%
LEDGF integ inh – blocks HIV-1 LEDGF/p75-dependent DNA integration; TR-FRET IN-LEDGF/p75 DNA integration, Eu/Cy5; inhibition, % at 3.7 µM; 370,000 tested, 0.64% active;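 active means inhibition above the screen-wide mean plus 3 SD, cut at about 13% in these data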;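 further: signal is the Cy5 over europium emission ratio at 671 and 618 nm; 0% = plate median of compound wells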
CSN deneddyl inh – CSN deneddylation inhibition; Q92905; Purified CSN, SCF-Nedd8-OG deneddylation, fluorescence polarization; inhibition, % at 12.5 µM; 360,000 tested, 0.38% active;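 active means pattern-corrected inhibition above about 35%, with an unprinted fluorescence ratio check between 0.5 and 1.5, limit read from the data, passing the limit was not always enough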;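 further: 0% = enzyme with substrate and 100% = substrate without enzyme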
Target sequence (Q92905 whole entry, looked up, one chain of several): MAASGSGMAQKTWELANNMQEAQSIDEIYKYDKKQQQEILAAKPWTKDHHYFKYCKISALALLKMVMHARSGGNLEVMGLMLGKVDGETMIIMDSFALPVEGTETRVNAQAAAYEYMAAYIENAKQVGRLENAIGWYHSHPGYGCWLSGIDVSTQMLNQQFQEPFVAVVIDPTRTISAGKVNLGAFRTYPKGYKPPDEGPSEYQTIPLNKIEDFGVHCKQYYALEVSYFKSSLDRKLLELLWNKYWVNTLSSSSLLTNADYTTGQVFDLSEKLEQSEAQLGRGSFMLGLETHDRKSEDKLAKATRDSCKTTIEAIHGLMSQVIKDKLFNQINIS
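Material: purified human Csn5 enzyme expressed in HEK293T cells / Medium: Tris buffer pH 7.5, NaCl, DTT, Tween-20, trehalose, ovalbumin / Compound dosing: 12.5 µM single point / Schedule: 90 min incubation of compound, enzyme and substrate at room temperature / Signal: fluorescence polarization of the substrate / Control set: no-enzyme wells high, enzyme-with-substrate wells low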
rCAG binder conf – r(CAG) RNA repeat binding, confirmation | 4,300 tested, 70% active | shares compounds with rCAG binder | TO-PRO-1 dye displacement fluorescence | AID 652065 | inhibition, % at 3 µM;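 active means inhibition above a per-plate cutoff, the mean inhibition of sample wells plus 3 SD, cut at about 35% in these data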;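 further: loss of TO-PRO-1 fluorescence as compound displaces dye from 1x1 AA loop RNA; 0% = DMSO only wells and 100% = 100 µM mitoxantrone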
DNA CAG counter – disrupts DNA CAG TO-PRO-1 complex, flagging rCAG hits; d(CAG) DNA oligo TO-PRO-1 dye displacement, fluorescence; shares compounds with rCAG binder; 4,300 tested, 94% active; inhibition, % at 3 µM;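 active means inhibition above its plate's cutoff, the mean test-well inhibition plus 3 SD, cut at about 4.8% in these data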;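 further: 0% = DNA dye mix with DMSO and 100% = 100 µM mitoxantrone; hits displace the dye from DNA and so lower well fluorescence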
dCAG dye DR – disrupts DNA CAG TO-PRO-1 complex in dose response; shares compounds with rCAG binder; DNA CAG/GTC duplex TO-PRO-1 dye displacement fluorescence; IC50, µM; 250 tested, 20% active; AID 686960; in the data active means IC50 below about 10 µM
* marks the source's active call; other numbers are inactive results; i = inactive; · = not tested or not shown.

SMILES	UHRF1 MBD2 ctr	rCAG binder	MBD2 inh	ATG4B inhibitor	LEDGF integ inh	CSN deneddyl inh	rCAG binder conf	DNA CAG counter	others
COCCN=C1Sc2ccccc2[C@@H]2C[C@H]3[C@H](CON3C)CN12	-2	0	-3	·	1	·	·	·
O=C1CC(=Nc2ccc([N+](=O)[O-])cc2)NN1c1c(Cl)cc(Cl)cc1Cl	3	49*	3	·	-1	-1	49*	32*
COc1cccc2c1C(=O)C=C(C)C2=O	0	0	2	-4	-3	-2	·	·
CCn1nc(NS(=O)(=O)c2ccccc2[N+](=O)[O-])c2cc3ccc(C)cc3nc21	·	·	·	-2	·	1	·	·
Cc1ccc(S(=O)(=O)N2c3ccccc3CC2C)cc1 (stereo unspecified)	1	-8	-1	5	4	-9	·	·
Cc1cc(NS(=O)(=O)c2ccc(NC(=O)Cc3ccc(Cl)c(Cl)c3)cc2)on1	0	57*	6	·	6	·	63*	24*
COc1ccc(C(=O)C2CCN(c3ncnc4sccc34)CC2)cc1	0	·	4	·	-2	·	·	·
CSCC[C@@H](Nc1nc(-c2ccccc2)nc2c1oc1ccccc12)C(=O)O	2	69*	-1	17	0	0	71*	25*
COC(=O)C[C@H]1CC[C@@H]2[C@@H](COc3ccc(NC(=O)c4ccno4)cc3C(=O)N2C)O1	2	6	7	·	3	·	·	·
CCOc1ccc(N2CC(C(=O)Nc3ccc(S(=O)(=O)Nc4nccs4)cc3)CC2=O)cc1 (stereo unspecified)	1	49*	6	3	0	6	34	12*
COc1ccc(OC)c(C2C(C(=O)c3cc4ccccc4o3)=C(O)C(=O)N2c2cc(C)on2)c1 (stereo unspecified)	0	38*	-3	-11	4	-1	42*	12*
Oc1c(Br)cc(C=Nc2ccc3nc(-c4ccccc4)[nH]c3c2)c(O)c1Br	-3	46*	-3	21	9	·	56*	25*
CC(C)(C)C1CCC(=O)N(CCSc2ccccc2)CC1 (stereo unspecified)	5	-7	-3	2	7	-3	·	·
Cc1ccc(C)c(OCC(=O)Nc2ccc(C(=O)O)cc2NC(=O)COc2cc(C)ccc2C)c1	-3	74*	-5	-2	5	3	75*	40*
CCOc1ccc(N2C(=O)CC(Sc3ncccn3)C2=O)cc1 (stereo unspecified)	0	-3	1	-16	0	2	·	·
CCn1nc(NS(=O)(=O)c2ccc([N+](=O)[O-])cc2)c2cc3cccc(C)c3nc21	-1	85*	4	-1	1	1	69*	31*
CCCC/C=C1/[C@@H](CC)N(Cc2ccc(OC)cc2OC)C2=N[C@H](c3ccccc3)CC(=O)N21	2	·	7	·	2	·	·	·
Cc1noc(/C=C/c2ccco2)c1S(=O)(=O)N1CCC(C(=O)NC(C)c2ccccc2)CC1 (stereo unspecified)	-2	20	-2	-2	2	5	·	·
C/C=C/C=C/C(=O)N1CC2(CC(c3cccc(NC(=O)/C=C/C)c3)=NO2)C[C@@H]1C(N)=O (stereo partly specified)	1	6	3	-16	1	4	·	·
C=C(C)C(=O)Nc1ccc(OC(F)(F)C(F)F)c(NC(=O)C(=C)C)c1	0	44*	0	-4	-1	5	0	-2
Nc1nc(F)nc2c1ncn2[C@@H]1O[C@H](COP(=O)(O)O)[C@@H](O)[C@@H]1O	2	3	-1	·	-5	·	·	·
N#C/C(=C\c1ccccc1)C(=O)NNS(=O)(=O)c1cccc([N+](=O)[O-])c1	3	36*	4	-1	10	-2	7	2
CS(=O)(=O)c1ccc(C(=O)OCC#CCSc2nnc(-c3cccc4ccccc34)o2)cc1	-1	·	1	·	-4	·	·	·
CCCc1ccc(-c2cc(C(=O)N/N=C/c3ccc([N+](=O)[O-])o3)c3ccccc3n2)cc1	-1	45*	-2	-9	1	7	36*	19*
O=C(O)c1cccc2c1-c1ccccc1/C2=N\Nc1ccccc1	-1	29	-7	12	4	-3	·	·
SMILES	UHRF1 MBD2 ctr	rCAG binder	MBD2 inh	ATG4B inhibitor	LEDGF integ inh	CSN deneddyl inh	rCAG binder conf	DNA CAG counter	others
COCCNC(=S)N1C[C@H]2CON(C)[C@H]2C[C@H]1c1ccccc1Br	5	2	-4	·	3	·	·	·
CCN(CC)S(=O)(=O)c1ccc(C(=O)Nc2nnc(NC(=S)Nc3ccccc3)s2)cc1	-3	61*	-3	22	-1	0	64*	33*
CC1=CCC(C(=O)O)C(C(=O)Nc2ccc(-c3nc4ccc(C)cc4s3)cc2)C1 (stereo unspecified)	-2	67*	1	26	1	6	73*	36*
C#CCN(CC=C)Cc1ccc(OC)cc1OC	1	1	1	·	-2	·	·	·
Cc1ccc(NC(=O)CSc2nnc(-c3cccnc3)n2Cc2ccco2)cc1C	-1	5	9	·	0	·	·	·
O=C(O)c1ccc(/C=N/NC(=O)c2cc3ccccc3cc2O)cc1	3	47*	3	2	-4	2	23	7.6*
O=C(COc1ccccc1/C=C1\SC(=O)NC1=O)Nc1ccccc1	3	35*	-1	10	2	7	48*	15*
CCOc1ccc(-n2c(SCC(=O)Nc3ccc(S(=O)(=O)Nc4cc(C)nc(C)n4)cc3)nnc2-c2cccc(C)c2)cc1	0	47*	-4	·	2	·	47*	16*
O=C1N(Cc2cccc(Cl)c2)C[C@@H]2C[C@@H](c3cccc4ncccc34)N3CCC[C@@]123	-1	-5	2	-11	-1	-3	·	·
Oc1csc(Cc2nc(-c3ccc4ccccc4c3)cs2)n1	1	36*	1	-10	0	-1	32	18*
O=C1N/C(=N\S(=O)(=O)Cc2ccccc2)S/C1=C/c1cccc([N+](=O)[O-])c1	-1	81*	-1	8	-3	4	69*	28*
Cc1ccc(-c2cc(-c3ccccc3)c3c(N)c(S(C)(=O)=O)sc3n2)cc1	3	26	-4	-7	8	-2	·	·
Cc1cccc(S(=O)(=O)C(C#N)c2nc3ccccc3nc2N2CC(C)OC(C)C2)c1 (stereo unspecified)	-11	21	0	1	-1	0	·	·

Source: PubChem
